Data as given in ChEMBL document CHEMBL3120154, “2-[N-Alkyl(R-phenyl)-aminomethyl]-3-phenyl-7-trifluoromethylquinoxalines as anticancer agents inhibitors of folate enzymes” (Eur J Med Chem, 2014).

Tests used:
Format in all cases: functional
SR = assay: Cytotoxicity against human SR cells at 10^-8 M after 48 hrs by SRB assay; conditions: read-out: GI
[1] = Cytotoxicity against human OVCAR5 cells at 10^-7 M after 48 hrs by SRB assay; conditions: OVCAR-5, 48 h, read-out: GI
MOLT-4 [2] = assay: Cytotoxicity against human MOLT4 cells at 10^-7 M after 48 hrs by SRB assay; conditions: MOLT-4, 48 h, read-out: GI
SK-MEL-28 = assay: Cytotoxicity against human SK-MEL-28 cells at 10^-6 M after 48 hrs by SRB assay; conditions: SK-MEL-28, 48 h, read-out: GI
Method in brief: (§1)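 Second-stage screen in the 60-cell-line human tumor panel at NCI, over a 5-log range (100, 10, 1, 0.1, 0.01 micromolar). Cells were exposed to drug for 48 h and growth was estimated with a sulforhodamine B protein stain. The value is percent growth inhibition at each concentration.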

U-251 = assay: Cytotoxicity against human U251 cells at 10^-6 M after 48 hrs by SRB assay; conditions: U-251, 48 h, read-out: GI
SNB-75 = assay: Cytotoxicity against human SNB75 cells at 10^-6 M after 48 hrs by SRB assay; conditions: SNB-75, 48 h, read-out: GI
SF-539 = assay: Cytotoxicity against human SF539 cells at 10^-6 M after 48 hrs by SRB assay; conditions: SF-539, 48 h, read-out: GI; method in brief: as §1
SF-295 = assay: Cytotoxicity against human SF295 cells at 10^-6 M after 48 hrs by SRB assay; conditions: SF-295, 48 h, read-out: GI; method in brief: as §1
SW-620 = assay: Cytotoxicity against human SW620 cells at 10^-6 M after 48 hrs by SRB assay; conditions: SW-620, 48 h, read-out: GI
HT-29 = assay: Cytotoxicity against human HT-29 cells at 10^-6 M after 48 hrs by SRB assay; conditions: HT-29, 48 h, read-out: GI
Method in brief: (§2)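 Run by NCI on its 60-line human tumor cell panel, after a three-cell-line prescreen. Cells were exposed to drug for 48 h over a 5-log range: 100, 10, 1, 0.1 and 0.01 micromolar. Growth was estimated by sulforhodamine B (SRB) protein staining. Percent growth inhibition (I%) was recorded at each concentration relative to untreated control cells.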

HCT-15 = assay: Cytotoxicity against human HCT15 cells at 10^-6 M after 48 hrs by SRB assay; conditions: HCT-15, 48 h, read-out: GI; method in brief: as §2
SN12C = assay: Cytotoxicity against human SN12C cells at 10^-6 M after 48 hrs by SRB assay; conditions: read-out: GI
786-0 [3] = assay: Cytotoxicity against human 786-0 cells at 10^-6 M after 48 hrs by SRB assay; conditions: 786-0, 48 h, read-out: GI; method in brief: as §2
OVCAR-3 = assay: Cytotoxicity against human OVCAR3 cells at 10^-6 M after 48 hrs by SRB assay; conditions: OVCAR-3, 48 h, read-out: GI
Method in brief: (§3)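 Run in the NCI 60-cell-line screen after a three-line prescreen. Cells got a 48 h drug exposure; viability/growth was estimated with the sulforhodamine B protein assay. Growth inhibition (I%) was recorded at 100, 10, 1, 0.1 and 0.01 micromolar. Percent growth is relative to untreated control cells, and negative values indicate cell kill.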

[4] = Cytotoxicity against human UACC257 cells at 10^-6 M after 48 hrs by SRB assay; conditions: UACC-257, 48 h, read-out: GI
SK-MEL-2 = assay: Cytotoxicity against human SK-MEL-2 cells at 10^-6 M after 48 hrs by SRB assay; conditions: SK-MEL-2, 48 h, read-out: GI; method in brief: as §1
HCT-116 = assay: Cytotoxicity against human HCT116 cells at 10^-6 M after 48 hrs by SRB assay; conditions: HCT-116, 48 h, read-out: GI; method in brief: as §2
NCI-H226 = assay: Cytotoxicity against human NCI-H226 cells at 10^-6 M after 48 hrs by SRB assay; conditions: NCI-H226, 48 h, read-out: GI; method in brief: as §3
HOP-92 = assay: Cytotoxicity against human HOP92 cells at 10^-6 M after 48 hrs by SRB assay; conditions: HOP-92, 48 h, read-out: GI; method in brief: as §2
A549 = assay: Cytotoxicity against human A549 cells at 10^-6 M after 48 hrs by SRB assay; conditions: A549, 48 h, read-out: GI; method in brief: as §2
BT-549 = assay: Cytotoxicity against human BT549 cells at 10^-5 M after 48 hrs by SRB assay; conditions: BT-549, 48 h, read-out: GI; method in brief: as §2
[5] = Cytotoxicity against human Hs578T cells at 10^-5 M after 48 hrs by SRB assay; conditions: Hs-578T, read-out: GI; method in brief: as §2
MDA-MB-231 = assay: Cytotoxicity against human MDA-MB-231 cells at 10^-5 M after 48 hrs by SRB assay; conditions: MDA-MB-231, 48 h, read-out: GI; method in brief: as §3
MCF7 = assay: Cytotoxicity against human MCF7 cells at 10^-5 M after 48 hrs by SRB assay; conditions: MCF7, 48 h, read-out: GI; method in brief: as §3
TK-10 = assay: Cytotoxicity against human TK10 cells at 10^-5 M after 48 hrs by SRB assay; conditions: TK-10, 48 h, read-out: GI
A498 = assay: Cytotoxicity against human A498 cells at 10^-5 M after 48 hrs by SRB assay; conditions: A498, 48 h, read-out: GI; method in brief: as §2
786-0 [6] = assay: Cytotoxicity against human 786-0 cells at 10^-5 M after 48 hrs by SRB assay; conditions: 786-0, 48 h, read-out: GI; method in brief: as §2
SK-OV-3 = assay: Cytotoxicity against human SKOV3 cells at 10^-5 M after 48 hrs by SRB assay; conditions: SK-OV-3, 48 h, read-out: GI; method in brief: as §1
[7] = Cytotoxicity against human OVCAR5 cells at 10^-5 M after 48 hrs by SRB assay; conditions: OVCAR-5, 48 h, read-out: GI; method in brief: as §1
UACC-62 = assay: Cytotoxicity against human UACC62 cells at 10^-5 M after 48 hrs by SRB assay; conditions: UACC-62, 48 h, read-out: GI
M14 = assay: Cytotoxicity against human M14 cells at 10^-5 M after 48 hrs by SRB assay; conditions: M14, 48 h, read-out: GI; method in brief: as §3
SF-268 = assay: Cytotoxicity against human SF268 cells at 10^-5 M after 48 hrs by SRB assay; conditions: SF-268, 48 h, read-out: GI; method in brief: as §1
[8] = Cytotoxicity against human EKVX cells at 10^-5 M after 48 hrs by SRB assay; conditions: read-out: GI; method in brief: as §2
MOLT-4 [9] = assay: Cytotoxicity against human MOLT4 cells at 10^-5 M after 48 hrs by SRB assay; conditions: MOLT-4, 48 h, read-out: GI; method in brief: as §3
HL-60(TB) = assay: Cytotoxicity against human HL-60(TB) cells at 10^-5 M after 48 hrs by SRB assay; conditions: HL-60, 48 h, read-out: GI
Method in brief: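 NCI 60-human-tumour-cell-line screen run over a 5-log dose range (100, 10, 1, 0.1 and 0.01 µM). Cells were exposed to drug for 48 h. Growth was estimated by sulforhodamine B protein staining. Values are percent growth inhibition at each concentration, relative to untreated control cells.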

CCRF-CEM = assay: Cytotoxicity against human CCRF-CEM cells at 10^-5 M after 48 hrs by SRB assay; conditions: read-out: GI; method in brief: as §2

CCN(Cc1nc2cc(C(F)(F)F)ccc2nc1-c1ccccc1)c1ccc(OC)c(OC)c1
inhibition of growth at 0.01 µM (SR): < 40% | inhibition of growth at 0.1 µM [1]: < 40% | inhibition of growth at 0.1 µM (MOLT-4 [2]): < 40% | inhibition of growth at 1 µM (SK-MEL-28): < 40% | inhibition of growth at 1 µM (U-251): < 40% | inhibition of growth at 1 µM (SNB-75): < 40% | inhibition of growth at 1 µM (SF-539): < 40% | inhibition of growth at 1 µM (SF-295): < 40% | inhibition of growth at 1 µM (SW-620): < 40% | inhibition of growth at 1 µM (HT-29): < 40% | inhibition of growth at 1 µM (HCT-15): < 40% | inhibition of growth at 1 µM (SN12C): < 40% | inhibition of growth at 1 µM (786-0 [3]): < 40% | inhibition of growth at 1 µM (OVCAR-3): 25% | inhibition of growth at 1 µM [4]: 104% | inhibition of growth at 1 µM (SK-MEL-2): < 40% | inhibition of growth at 1 µM (HCT-116): 12% | inhibition of growth at 1 µM (NCI-H226): 17% | inhibition of growth at 1 µM (HOP-92): < 40% | inhibition of growth at 1 µM (A549): 56% | inhibition of growth at 10 µM (BT-549): 33% | inhibition of growth at 10 µM [5]: 43% | inhibition of growth at 10 µM (MDA-MB-231): 36% | inhibition of growth at 10 µM (MCF7): 25% | inhibition of growth at 10 µM (TK-10): < 40% | inhibition of growth at 10 µM (A498): 63% | inhibition of growth at 10 µM (786-0 [6]): 15% | inhibition of growth at 10 µM (SK-OV-3): < 40% | inhibition of growth at 10 µM [7]: < 40% | inhibition of growth at 10 µM (UACC-62): 24% | inhibition of growth at 10 µM (M14): 17% | inhibition of growth at 10 µM (SF-268): 15% | inhibition of growth at 10 µM [8]: 23% | inhibition of growth at 10 µM (MOLT-4 [9]): 44% | inhibition of growth at 10 µM (HL-60(TB)): 83% | inhibition of growth at 10 µM (CCRF-CEM): 70%

C#CCN(Cc1nc2cc(C(F)(F)F)ccc2nc1-c1ccccc1)c1ccc(C)cc1
inhibition of growth at 1 µM (SK-MEL-28): < 40% | inhibition of growth at 1 µM (U-251): < 40% | inhibition of growth at 1 µM (SNB-75): < 40% | inhibition of growth at 1 µM (SF-539): < 40% | inhibition of growth at 1 µM (SF-295): 56% | inhibition of growth at 1 µM (SW-620): < 40% | inhibition of growth at 1 µM (HT-29): < 40% | inhibition of growth at 1 µM (HCT-15): 63% | inhibition of growth at 1 µM (SN12C): < 40% | inhibition of growth at 1 µM (786-0 [3]): < 40% | inhibition of growth at 1 µM (OVCAR-3): 62% | inhibition of growth at 1 µM [4]: < 40% | inhibition of growth at 1 µM (SK-MEL-2): 41% | inhibition of growth at 1 µM (HCT-116): 66% | inhibition of growth at 1 µM (NCI-H226): < 40% | inhibition of growth at 1 µM (HOP-92): < 40% | inhibition of growth at 1 µM (A549): 45% | inhibition of growth at 10 µM (BT-549): < 40% | inhibition of growth at 10 µM [5]: 88% | inhibition of growth at 10 µM (MDA-MB-231): 64% | inhibition of growth at 10 µM (MCF7): 70% | inhibition of growth at 10 µM (TK-10): 54% | inhibition of growth at 10 µM (A498): 116% | inhibition of growth at 10 µM (786-0 [6]): 70% | inhibition of growth at 10 µM (SK-OV-3): 112% | inhibition of growth at 10 µM [7]: 71% | inhibition of growth at 10 µM (UACC-62): 91% | inhibition of growth at 10 µM (M14): 95% | inhibition of growth at 10 µM (SF-268): 50% | inhibition of growth at 10 µM [8]: < 40% | inhibition of growth at 10 µM (MOLT-4 [9]): 88% | inhibition of growth at 10 µM (HL-60(TB)): 85% | inhibition of growth at 10 µM (CCRF-CEM): < 40%
